# Results as given in ChEMBL document CHEMBL1132974 (J Med Chem, 2000).
# Values joined by “and” are separate entries in the source; they are usually repeats but may differ in a detail not shown here. Equal values may be shown once.
# Tests used:
# [1] = target: Histamine H1 receptor (Cavia porcellus) (UniProt P31389); assay: Relative potency in guinea pig ileum whole segment; value ranges from 4 to 15; type: functional, tissue-based
# [2] = target: Histamine H1 receptor (Cavia porcellus) (UniProt P31389); assay: Negative logarithm of receptor dissociation constant Kp was reported; type: functional
# Summary of the method: (§1)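 Guinea-pig ileum (0.1 µM atropine, 37 °C Tyrode's). […] Where several partial-agonist concentrations were used, the overall value comes from a Kaumann-Marano plot with slope constrained to unity.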
# [3] = target: Histamine H1 receptor (Cavia porcellus) (UniProt P31389); assay: Intrinsic activity of the compounddwas reported in guinea pig ileum whole segment; type: functional, tissue-based
# Histamine H1 receptor [4] = target: T1, Histamine H1 receptor (Cavia porcellus, UniProt P31389); assay: Effective concentration for agonist activity in guinea pig ileum whole segment; type: functional, tissue-based
# [5] = target: 5-hydroxytryptamine receptor 4 (Rattus norvegicus, UniProt Q62758); assay: Compound was evaluated for its antagonist affinity towards 5-hydroxytryptamine 4 receptor of rat; type: functional; details: read-out: pA2 (converted)
# Summary of the method: (§2)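 Functional antagonism in rat tissues: α1D (thoracic aorta), 5-HT2A (tail artery), 5-HT4 (oesophageal tunica muscularis mucosae). Results are given as apparent pA2 from single-concentration rightward shifts, or pD'2 when only curve depression occurred.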
# Histamine H1 receptor [6] = target: T1, Histamine H1 receptor; assay: Antagonism of guinea pig ileum contraction at 100 nM mepyramine; type: functional, tissue-based; details: read-out: pA2 (converted)
# Summary of the method: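 Guinea-pig whole ileal segments (2.0–2.5 cm), isotonic, preload 0.5 g, Tyrode's at 37 °C, 95% O2/5% CO2, with 0.1 µM atropine throughout. […] Apparent pA2 = −log c + log(r−1); full pA2 from Schild plot, slope fixed at 1.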
# Histamine H3 receptor = Histamine H3 receptor (Cavia porcellus, UniProt Q9JI35); assay: Compound was evaluated for its antagonist affinity towards Histamine H3 receptor of guinea pig; type: functional; details: read-out: pA2 (converted)
# Summary of the method: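 Electrically stimulated guinea-pig ileal longitudinal muscle with myenteric plexus, isometric (7.5 mN). Cumulative (R)-α-methylhistamine curves were run with and without test compound (20 min), with 1 µM mepyramine present. Values were apparent pA2, or pD'2 where curves were depressed.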
# [7] = target: 5-hydroxytryptamine receptor 2A (Rattus norvegicus, UniProt P14842); assay: Compound was evaluated for its antagonist affinity towards 5-hydroxytryptamine 2A receptor of rat; type: functional; details: read-out: pA2 (converted); summary of the method: as §2
# Histamine H1 receptor [8] = target: T1, Histamine H1 receptor; assay: Compound was evaluated for mepyramine antagonism effects in guinea pig aorta (contraction) at a mepyramine concentration of 100 nM; type: functional, tissue-based; details: read-out: pA2 (converted)
# Summary of the method: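 Guinea-pig aortic rings with endothelium damaged, isometric (10 mN), 37 °C Krebs-Henseleit. Agonist curves were run with mepyramine (100 nM, about 60 min) after threshold PGF2α precontraction. Apparent pA2 = −log c + log(r−1).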
# [9] = target: Beta-1 adrenergic receptor (Cavia porcellus, UniProt B0FL73); assay: Compound was evaluated for its antagonist affinity towards Beta-1 adrenergic receptor of guinea pig; type: functional; details: read-out: pA2 (converted)
# Summary of the method: (§3)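 Functional antagonism assays in guinea-pig tissues, each run with 1 µM mepyramine present: M3 (whole ileum), β1 (right atrium), 5-HT1B (iliac artery), 5-HT3 (quiescent ileal longitudinal muscle with myenteric plexus). Results are given as apparent pA2, or pD'2 when only curve depression occurred.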
# [10] = target: Muscarinic acetylcholine receptor M3 (Cavia porcellus, UniProt Q8VH26); assay: Compound was evaluated for its antagonist affinity towards Muscarinic acetylcholine receptor M3 of guinea pig; type: functional; details: read-out: pA2 (converted); summary of the method: as §3
# Histamine H1 receptor [11] = target: T2, Histamine H1 receptor (Rattus norvegicus, UniProt P31390); assay: Compound was evaluated for mepyramine antagonism effects in rat aorta (relaxation) at a mepyramine concentration of 100 nM; type: functional, tissue-based; details: read-out: pA2 (converted)
# Histamine H1 receptor [12] = target: T2, Histamine H1 receptor; assay: Effective concentration for agonism activity in relaxed rat aortic rings with intact endothelium, submaximally precontracted with 15.8 nM U-46,619; type: functional, tissue-based, Aorta
# Histamine H2 receptor = Histamine H2 receptor (Cavia porcellus, UniProt P47747); assay: Compound was evaluated for its antagonist affinity towards Histamine H2 receptor of guinea pig; type: functional; details: read-out: pA2 (converted)
# [13] = target: T3, Alpha-1D adrenergic receptor (Rattus norvegicus, UniProt P23944); assay: Compound was evaluated for its antagonist affinity towards Alpha-1D adrenergic receptor of rat; type: functional; details: read-out: pA2 (converted); summary of the method: as §2
# T3 sequence (P23944 whole entry): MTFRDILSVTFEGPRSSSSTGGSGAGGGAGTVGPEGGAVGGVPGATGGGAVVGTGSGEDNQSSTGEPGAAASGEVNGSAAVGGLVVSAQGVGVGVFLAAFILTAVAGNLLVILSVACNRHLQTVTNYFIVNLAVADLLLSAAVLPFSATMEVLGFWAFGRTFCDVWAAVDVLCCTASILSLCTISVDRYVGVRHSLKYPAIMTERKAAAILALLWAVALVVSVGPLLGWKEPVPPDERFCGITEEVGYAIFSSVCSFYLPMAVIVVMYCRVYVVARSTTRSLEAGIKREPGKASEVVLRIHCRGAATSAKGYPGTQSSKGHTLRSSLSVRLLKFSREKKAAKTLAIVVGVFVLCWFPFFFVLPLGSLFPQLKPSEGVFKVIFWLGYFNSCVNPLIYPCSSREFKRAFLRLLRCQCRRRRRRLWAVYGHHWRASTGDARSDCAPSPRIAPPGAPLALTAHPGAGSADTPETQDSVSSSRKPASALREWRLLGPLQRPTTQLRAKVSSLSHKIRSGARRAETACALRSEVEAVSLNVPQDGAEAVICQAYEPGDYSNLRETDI
# [14] = target: 5-hydroxytryptamine receptor 1B (Cavia porcellus); assay: Compound was evaluated for its antagonist affinity towards 5-hydroxytryptamine 1B receptor of guinea pig; details: read-out: pA2 (converted)
# Histamine H1 receptor [15] = target: T1, Histamine H1 receptor; assay: Effective concentration for agonism activity in Endothelium-Denuded guinea pig aortic segment; type: functional, tissue-based, Aorta
# Summary of the method: (§4)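 Guinea-pig thoracic aortic rings (2–4 mm), endothelium rubbed off, isometric (10 mN), modified Krebs-Henseleit (1.80 mM Ca2+), 37 °C. Cimetidine, corticosterone and cocaine (30 µM each), prazosin and yohimbine (0.3 µM each) and propranolol (0.1 µM) were present. […] The pEC50 shift was corrected using untreated control preparations.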
# [16] = target: Histamine H1 receptor (Cavia porcellus) (UniProt P31389); assay: Intrinsic activity was reported in endothelium-denuded guinea pig(pre contracted with PGF-2 alpha) at a concentration of 10 uM; type: functional
# Summary of the method: (§5)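 Endothelium-denuded guinea-pig aortic rings, set up as in the contraction assay, challenged twice with PGF2α (10 µM). Rings were precontracted with a threshold PGF2α level (usually 0.4–1.5 µM, 10–20% of the 10 µM response).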
# Histamine H1 receptor [17] = target: T2, Histamine H1 receptor; assay: Relative potency was recorded in relaxed rat aortic rings with intact endothelium, submaximally precontracted with 15.8 nM U-46,619 value; type: functional, tissue-based, Aorta; details: read-out: pA2 (converted)
# [18] = target: Histamine H1 receptor (Cavia porcellus) (UniProt P31389); details: 10 uM
# Histamine H1 receptor [19] = target: T1, Histamine H1 receptor; assay: Relative potency was recorded in endothelium-denuded guinea pig(pre contracted with PGF-2 alpha); value ranges from 5.76 to 6.40; type: functional; details: read-out: pA2 (converted); summary of the method: as §5
# Histamine H1 receptor [20] = target: T1, Histamine H1 receptor; assay: Relative potency was recorded in endothelium-denuded guinea pig; value ranges from 5.75 to 6.25; type: functional; details: read-out: pA2 (converted); summary of the method: as §4
# Histamine H1 receptor [21] = target: T1, Histamine H1 receptor; assay: Effective concentration for agonism activity in endothelium-denuded guinea pig aortic segment; type: functional, tissue-based, Aorta; summary of the method: as §4
# [22] = target: Histamine H1 receptor (Cavia porcellus) (UniProt P31389); assay: Negative logarithm of receptor dissociation constant Kp was reported in guinea pig ileum whole segment; type: functional, tissue-based; summary of the method: as §1
# [23] = target: Histamine H1 receptor (Rattus norvegicus) (UniProt P31390); assay: The compound was evaluated for intrinsic activity in relaxed rat aortic rings with intact endothelium, submaximally precontracted with 15.8 nM U-46,619; type: functional, tissue-based; parameters: unit not given here; details: Aorta
# Target sequence in this assay (P31390 whole entry): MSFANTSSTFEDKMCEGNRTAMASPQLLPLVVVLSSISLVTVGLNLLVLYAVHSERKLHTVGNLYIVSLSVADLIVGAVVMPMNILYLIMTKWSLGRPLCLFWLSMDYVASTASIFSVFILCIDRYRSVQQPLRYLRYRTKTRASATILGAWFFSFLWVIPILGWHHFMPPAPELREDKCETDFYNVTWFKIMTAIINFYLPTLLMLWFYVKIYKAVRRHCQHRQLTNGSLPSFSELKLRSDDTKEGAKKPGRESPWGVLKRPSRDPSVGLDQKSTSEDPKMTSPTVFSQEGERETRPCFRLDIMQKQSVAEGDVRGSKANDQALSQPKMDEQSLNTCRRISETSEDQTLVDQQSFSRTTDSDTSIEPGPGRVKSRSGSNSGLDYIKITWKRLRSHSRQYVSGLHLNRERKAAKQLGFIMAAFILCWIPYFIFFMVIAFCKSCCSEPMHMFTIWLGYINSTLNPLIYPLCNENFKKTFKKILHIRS
# [24] = target: Histamine H1 receptor (Rattus norvegicus) (UniProt P31390); assay: Compound was evaluated for mepyramine antagonism effects in rat aorta (relaxation) at a mepyramine concentration of 100 nM; details: read-out: pA2 (converted)
# Target sequence in this assay (P31390 whole entry, looked up): as the sequence (P31390 whole entry) above
# [25] = target: Histamine H1 receptor (Cavia porcellus) (UniProt P31389); assay: concentration of mepyramine was determined; type: functional
# Cavia porcellus = organism: Cavia porcellus; assay: Mepyramine concentration required to antagonise histaprodifens compound induced effects in guinea pig or rat assays; type: functional, organism-based
# [26] = target: Serotonin 3 (5-HT3) receptor; assay: Compound was evaluated for its antagonist affinity towards 5-hydroxytryptamine 3 receptor of guinea pig; type: functional, Cavia porcellus; summary of the method: as §3
# Histamine H1 receptor [27] = target: T2, Histamine H1 receptor; assay: Compound was evaluated for mepyramine antagonism effects in rat aorta (relaxation) at a mepyramine concentration of 100 nM; details: read-out: pA2 (converted)
# Chain of Histamine H1 receptor (Cavia porcellus) (P31389 whole entry): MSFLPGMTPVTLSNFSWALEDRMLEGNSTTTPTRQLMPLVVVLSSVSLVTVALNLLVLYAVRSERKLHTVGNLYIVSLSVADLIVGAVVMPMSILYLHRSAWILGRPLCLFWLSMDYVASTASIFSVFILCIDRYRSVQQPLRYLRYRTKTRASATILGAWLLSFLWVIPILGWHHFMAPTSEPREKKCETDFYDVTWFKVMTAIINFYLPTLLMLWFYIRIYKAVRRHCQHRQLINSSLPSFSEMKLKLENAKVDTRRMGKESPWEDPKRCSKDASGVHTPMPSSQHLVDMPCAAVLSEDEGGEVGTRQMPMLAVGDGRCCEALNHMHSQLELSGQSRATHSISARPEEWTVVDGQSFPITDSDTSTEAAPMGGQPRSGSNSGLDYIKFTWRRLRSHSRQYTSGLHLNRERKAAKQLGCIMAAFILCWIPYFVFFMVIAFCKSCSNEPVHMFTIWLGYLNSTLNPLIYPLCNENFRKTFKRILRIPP
# T1 sequence (P31389 whole entry): as above
# Chain of Muscarinic acetylcholine receptor M3 (Q8VH26 whole entry): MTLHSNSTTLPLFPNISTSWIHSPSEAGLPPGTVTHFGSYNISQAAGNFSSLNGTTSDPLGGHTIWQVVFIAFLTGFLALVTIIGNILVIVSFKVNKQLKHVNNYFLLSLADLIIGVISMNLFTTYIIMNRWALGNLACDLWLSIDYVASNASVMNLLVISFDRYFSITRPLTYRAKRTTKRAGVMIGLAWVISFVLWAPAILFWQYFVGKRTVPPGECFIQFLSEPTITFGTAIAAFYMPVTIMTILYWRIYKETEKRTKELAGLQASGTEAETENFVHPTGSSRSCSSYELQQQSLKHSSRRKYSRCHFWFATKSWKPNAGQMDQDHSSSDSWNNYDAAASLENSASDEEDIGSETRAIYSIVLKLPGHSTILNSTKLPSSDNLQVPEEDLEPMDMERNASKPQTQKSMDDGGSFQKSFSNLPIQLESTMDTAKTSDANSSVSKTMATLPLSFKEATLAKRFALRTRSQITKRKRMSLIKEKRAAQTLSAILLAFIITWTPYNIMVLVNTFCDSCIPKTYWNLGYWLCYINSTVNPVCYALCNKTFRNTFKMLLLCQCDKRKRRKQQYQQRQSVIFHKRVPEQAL
# T2 sequence (P31390 whole entry): as the sequence (P31390 whole entry) above
# Chain of Histamine H3 receptor (Q9JI35 whole entry): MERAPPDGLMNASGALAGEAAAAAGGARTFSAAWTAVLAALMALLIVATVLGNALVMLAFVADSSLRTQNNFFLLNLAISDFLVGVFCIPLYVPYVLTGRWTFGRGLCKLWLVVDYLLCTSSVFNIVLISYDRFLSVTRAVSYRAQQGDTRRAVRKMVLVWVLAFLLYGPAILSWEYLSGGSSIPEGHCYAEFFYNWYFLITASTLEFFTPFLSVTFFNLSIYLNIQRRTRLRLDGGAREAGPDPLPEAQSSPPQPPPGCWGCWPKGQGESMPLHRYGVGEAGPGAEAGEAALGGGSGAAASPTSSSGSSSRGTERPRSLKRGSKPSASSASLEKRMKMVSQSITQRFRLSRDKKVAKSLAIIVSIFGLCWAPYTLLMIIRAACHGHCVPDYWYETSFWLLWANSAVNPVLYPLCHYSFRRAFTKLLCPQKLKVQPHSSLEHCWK
# Chain of Histamine H2 receptor (P47747 whole entry): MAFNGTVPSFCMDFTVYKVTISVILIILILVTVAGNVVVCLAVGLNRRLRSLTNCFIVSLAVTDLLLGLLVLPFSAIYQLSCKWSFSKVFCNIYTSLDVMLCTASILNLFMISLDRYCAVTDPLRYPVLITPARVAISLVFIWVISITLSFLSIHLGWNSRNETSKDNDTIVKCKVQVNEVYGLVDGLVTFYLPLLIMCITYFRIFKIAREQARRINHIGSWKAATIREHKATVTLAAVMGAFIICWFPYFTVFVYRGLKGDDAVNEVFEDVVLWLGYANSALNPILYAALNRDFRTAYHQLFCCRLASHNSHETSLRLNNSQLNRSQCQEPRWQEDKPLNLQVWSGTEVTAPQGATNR
# Chain of 5-hydroxytryptamine receptor 4 (Q62758 whole entry): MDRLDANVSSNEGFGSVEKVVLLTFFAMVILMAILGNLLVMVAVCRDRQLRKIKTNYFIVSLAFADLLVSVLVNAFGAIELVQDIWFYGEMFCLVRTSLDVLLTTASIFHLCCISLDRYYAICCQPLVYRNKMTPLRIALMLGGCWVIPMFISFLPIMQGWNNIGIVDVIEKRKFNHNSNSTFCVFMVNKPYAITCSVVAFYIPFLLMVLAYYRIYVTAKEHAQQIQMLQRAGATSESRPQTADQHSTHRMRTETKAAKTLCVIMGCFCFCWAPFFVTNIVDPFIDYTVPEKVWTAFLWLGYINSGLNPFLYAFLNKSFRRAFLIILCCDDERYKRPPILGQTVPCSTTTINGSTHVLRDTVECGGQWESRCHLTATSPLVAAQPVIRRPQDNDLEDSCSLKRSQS
# Chain of Beta-1 adrenergic receptor (B0FL73 whole entry): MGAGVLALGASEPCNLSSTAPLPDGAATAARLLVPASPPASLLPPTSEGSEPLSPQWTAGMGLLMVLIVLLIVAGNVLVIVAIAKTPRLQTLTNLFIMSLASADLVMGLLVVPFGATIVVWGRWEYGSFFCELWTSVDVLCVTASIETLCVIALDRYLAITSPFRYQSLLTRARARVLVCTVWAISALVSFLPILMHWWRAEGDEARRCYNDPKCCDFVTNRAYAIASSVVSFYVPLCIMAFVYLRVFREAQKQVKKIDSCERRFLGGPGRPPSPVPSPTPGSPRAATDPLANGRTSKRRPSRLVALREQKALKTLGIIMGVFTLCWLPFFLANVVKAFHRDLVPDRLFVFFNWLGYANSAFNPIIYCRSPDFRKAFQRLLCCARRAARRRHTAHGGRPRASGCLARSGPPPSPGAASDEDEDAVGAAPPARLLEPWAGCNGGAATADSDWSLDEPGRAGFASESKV
# Chain of 5-hydroxytryptamine receptor 2A (P14842 whole entry): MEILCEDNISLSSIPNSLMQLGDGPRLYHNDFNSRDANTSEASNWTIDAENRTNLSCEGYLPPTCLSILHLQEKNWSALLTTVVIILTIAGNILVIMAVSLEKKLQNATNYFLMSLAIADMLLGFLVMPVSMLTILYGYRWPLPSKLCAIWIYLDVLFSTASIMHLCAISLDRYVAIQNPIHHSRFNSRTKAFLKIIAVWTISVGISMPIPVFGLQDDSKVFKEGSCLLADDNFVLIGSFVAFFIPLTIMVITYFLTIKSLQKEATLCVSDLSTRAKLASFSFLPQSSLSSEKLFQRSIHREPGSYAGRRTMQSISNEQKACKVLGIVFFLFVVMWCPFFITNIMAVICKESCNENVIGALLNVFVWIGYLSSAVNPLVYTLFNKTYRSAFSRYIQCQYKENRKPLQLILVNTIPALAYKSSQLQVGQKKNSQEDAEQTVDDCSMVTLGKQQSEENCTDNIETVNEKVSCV
SMILES,EC50 (Histamine H1 receptor [4]),Kb [5],Kb (Histamine H3 receptor),Kb [7],Kb (Histamine H1 receptor [8]),Kb [9],Kb [10],EC50 (Histamine H1 receptor [12]),Kb (Histamine H2 receptor),Kb [13],EC50 (Histamine H1 receptor [15]),EC50 (Histamine H1 receptor [21]),Kb (Histamine H1 receptor [6]),pKp [22],Emax [23],also measured
NCCc1c[nH]c(C(c2ccccc2)c2ccccc2)n1,2570 nM,,,,,,,,,,,,,,,Relative potency [1]: 8; pKp [2]: 5.37; Emax [3]: 28
NCCc1cnc(CCC(c2ccccc2)c2ccccc2)[nH]1,182 nM,> 3160 nM,> 1580 nM,6460 nM,1.58 nM and 0.977 nM,45700 nM,2820 nM,851 nM,34700 nM,3550 nM,1950 nM and 309 nM,,,,,Kb (Histamine H1 receptor [6]; in the assay text read “at 1-30 nM mepyramine” for “at 100 nM mepyramine”): 0.776 nM; Kb (Histamine H1 receptor [11]): 9.12 nM; Kb [14]: 14100 nM
NCCc1c[nH]c(CCCCC(c2ccccc2)c2ccccc2)n1,,,,,,,,,,,,,,,,Emax [16]: 0; Kb (Histamine H1 receptor [17]): 1070 nM; Emax [18]: 0; Kb (Histamine H1 receptor [19]): 832 nM; Kb (Histamine H1 receptor [20]): 1000 nM
CNCCc1cnc(CCC(c2ccccc2)c2ccccc2)[nH]1,57.5 nM,> 1580 nM,> 1580 nM,4070 nM,1.78 nM,14500 nM,3550 nM,158 nM,12600 nM,5750 nM,77.6 nM,490 nM,0.741 nM and 1.35 nM,,,Kb (Histamine H1 receptor [27]): 9.55 nM

# Second part, led by results:
EC50 (Histamine H1 receptor [4]),Kb [5],Kb (Histamine H3 receptor),Kb [7],Kb (Histamine H1 receptor [8]),Kb [9],Kb [10],EC50 (Histamine H1 receptor [12]),Kb (Histamine H2 receptor),Kb [13],EC50 (Histamine H1 receptor [15]),EC50 (Histamine H1 receptor [21]),Kb (Histamine H1 receptor [6]),pKp [22],Emax [23],SMILES,also measured
148 nM,,> 501 nM,,,,933 nM,355 nM,20000 nM,,,2290 nM,1.41 nM and 2.14 nM,6.17,56 and 62,c1ccc(C(CCc2nc(CCNC3CC3)c[nH]2)c2ccccc2)cc1,Kb [24]: 5.75 nM
,,,,,,,,,,,,,6.45,55,CNCCc1c[nH]c(CCC(c2ccccc2)c2ccccc2)n1,Concentration [25]: 0.003 µM and 0.005 µM; Concentration (Cavia porcellus): 0.1 µM; pA2 [26]: < 5.8
